ChEMBL document CHEMBL3272182 (J Med Chem, 1976)
Positions of bridges follow the written chain, without caps; N, C: chain ends. Non-standard residues stand in square brackets, D forms with d. Residues, ends and D or L forms follow the SMILES beside them. Mpa = O=C(O)CCS

Legend:
[1] = Retardation factor of the compound by silica gel thin-layer chromatography
Rattus norvegicus [2] = species on record: Rattus norvegicus; assay: Antidiuretic activity in rat; format: functional, Urine
Rattus norvegicus [3] = species on record: Rattus norvegicus; assay: Ratio of antidiuretic activity in rat to vasopressor activity in rat; set-up: species or system Urine
In short: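 Antidiuretic and vasopressor potencies were each expressed in units/mg from rat assays. The A/P value is the antidiuretic potency divided by the vasopressor potency.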

Rattus norvegicus [4] = species on record: Rattus norvegicus; assay: Vasopressor activity in rat; format: organism-based; conditions: in vivo
[5] = biological target: T1, Oxytocin receptor (Rattus norvegicus) (UniProt P70536); assay: Activity at oxytocin receptor in rat uterus in presence of Mg2+; format: tissue-based
T1 sequence (whole entry): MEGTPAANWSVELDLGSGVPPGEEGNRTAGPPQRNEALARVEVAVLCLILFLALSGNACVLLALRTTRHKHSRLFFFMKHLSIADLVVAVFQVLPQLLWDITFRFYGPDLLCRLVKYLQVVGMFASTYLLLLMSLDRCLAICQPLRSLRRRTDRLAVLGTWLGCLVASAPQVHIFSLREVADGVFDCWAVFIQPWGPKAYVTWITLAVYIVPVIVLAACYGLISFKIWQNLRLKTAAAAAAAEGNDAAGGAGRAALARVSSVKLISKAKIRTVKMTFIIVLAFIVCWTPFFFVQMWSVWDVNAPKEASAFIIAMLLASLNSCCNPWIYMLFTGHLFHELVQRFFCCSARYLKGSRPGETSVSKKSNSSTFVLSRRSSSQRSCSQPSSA

[6] = biological target: T1, Oxytocin receptor (Rattus norvegicus); assay: Activity at oxytocin receptor in rat uterus; format: tissue-based

Row | SMILES | Rf [1] | Activity (Rattus norvegicus [2]) [U/mg] | Ratio (Rattus norvegicus [3]) | Activity (Rattus norvegicus [4]) [U/mg] | Activity [5] [U/mg] | Activity [6] [U/mg]
1 | NC(=O)CC[C@@H]1NC(=O)[C@H](Cc2ccccc2)NC(=O)[C@H](Cc2ccc(O)cc2)NC(=O)CCSSC[C@@H](C(=O)N2CCC[C@H]2C(=O)N[C@H](CCCN=C(N)N)C(=O)NCC(N)=O)NC(=O)[C@H](CC(N)=O)NC1=O (stereo in doubt; 4) [DESMOPRESSIN] | 0.18 | 1390 | 4 | 346 |  | 
2 | N=C(N)NCCC[C@@H](NC(=O)[C@@H]1CCCN1C(=O)[C@@H]1CSSCCC(=O)N[C@@H](Cc2ccc(O)cc2)C(=O)N[C@@H](Cc2ccccc2)C(=O)N[C@@H](CCC(N)=O)C(=O)N[C@@H](CC(N)=O)C(=O)N1)C(=O)NCC(N)=O (stereo in doubt; 4) |  |  |  |  | 66 | 47
3 | N=C(N)NCCC[C@H](NC(=O)[C@@H]1CCCN1C(=O)[C@@H]1CSSC[C@H](N)C(=O)N[C@@H](Cc2ccc(O)cc2)C(=O)N[C@@H](Cc2ccccc2)C(=O)N[C@@H](CCC(N)=O)C(=O)N[C@@H](CC(N)=O)C(=O)N1)C(=O)NCC(N)=O [VASOPRESSIN] |  | 323 | 1 |  | 25.5 | 
4 | N=C(N)NCCC[C@@H](NC(=O)[C@@H]1CCCN1C(=O)[C@@H]1CSSCCC(=O)N[C@@H](Cc2ccc(O)cc2)C(=O)N[C@@H](Cc2ccccc2)C(=O)N[C@@H](CCC(N)=O)C(=O)N[C@@H](CC(N)=O)C(=O)N1)C(=O)NCC(N)=O (stereo in doubt; 6) |  |  |  |  | 2.9 | 
5 | CC(C)[C@@H]1NC(=O)[C@H](Cc2ccccc2)NC(=O)[C@H](Cc2ccc(O)cc2)NC(=O)CCSSC[C@@H](C(=O)N2CCC[C@H]2C(=O)N[C@H](CCCNC(=N)N)C(=O)NCC(N)=O)NC(=O)[C@H](CC(N)=O)NC1=O ([Mpa]YFVNCP[dR]G-NH2; disulfide 1-6) |  | 1230 |  | < 0.01 |  | 
6 | NC(=O)CC[C@@H]1NC(=O)[C@H](Cc2ccccc2)NC(=O)[C@H](Cc2ccc(O)cc2)NC(=O)CCSSC[C@@H](C(=O)N2CCC[C@H]2C(=O)N[C@H](CCCN=C(N)N)C(=O)NCC(N)=O)NC(=O)[C@H](CC(N)=O)NC1=O (stereo in doubt; 6) [DESMOPRESSIN] | 0.21 | 870 | 80 | 0.39 |  | 
7 | C[C@@H](O)[C@@H]1NC(=O)[C@H](Cc2ccccc2)NC(=O)[C@H](Cc2ccc(O)cc2)NC(=O)CCSSC[C@@H](C(=O)N2CCC[C@H]2C(=O)N[C@H](CCCNC(=N)N)C(=O)NCC(N)=O)NC(=O)[C@H](CC(N)=O)NC1=O | 0.24 | 793 |  | < 0.02 |  | 
8 | C[C@@H](O)[C@@H]1NC(=O)[C@H](Cc2ccccc2)NC(=O)[C@H](Cc2ccc(O)cc2)NC(=O)CCSSC[C@@H](C(=O)N2CCC[C@H]2C(=O)N[C@@H](CCCN=C(N)N)C(=O)NCC(N)=O)NC(=O)[C@H](CC(N)=O)NC1=O |  | 758 |  | 30 |  | 
9 | NC(=O)CC[C@@H]1NC(=O)[C@H](Cc2ccccc2)NC(=O)[C@H](Cc2ccc(O)cc2)NC(=O)[C@@H](N)CSSC[C@@H](C(=O)N2CCC[C@H]2C(=O)N[C@H](CCCN=C(N)N)C(=O)NCC(N)=O)NC(=O)[C@H](CC(N)=O)NC1=O | 0.1 | 114 | 30 | 1.1 | 1.02 | 0.4
